Source: ChEMBL document CHEMBL1124234, “Beta-substituted phenethylamines as high-affinity mechanism-based inhibitors of dopamine beta-hydroxylase” (J Med Chem, 1988)
The source made the active and inactive calls. No cut-off for these calls is given here.

Key:
[1] = molecular target: T1, Dopamine beta-hydroxylase (Bos taurus) (UniProt P15101); assay: Kis value for the affinity towards homogenous bovine dopamine beta-hydroxylase (DBH)
T1 sequence (whole entry): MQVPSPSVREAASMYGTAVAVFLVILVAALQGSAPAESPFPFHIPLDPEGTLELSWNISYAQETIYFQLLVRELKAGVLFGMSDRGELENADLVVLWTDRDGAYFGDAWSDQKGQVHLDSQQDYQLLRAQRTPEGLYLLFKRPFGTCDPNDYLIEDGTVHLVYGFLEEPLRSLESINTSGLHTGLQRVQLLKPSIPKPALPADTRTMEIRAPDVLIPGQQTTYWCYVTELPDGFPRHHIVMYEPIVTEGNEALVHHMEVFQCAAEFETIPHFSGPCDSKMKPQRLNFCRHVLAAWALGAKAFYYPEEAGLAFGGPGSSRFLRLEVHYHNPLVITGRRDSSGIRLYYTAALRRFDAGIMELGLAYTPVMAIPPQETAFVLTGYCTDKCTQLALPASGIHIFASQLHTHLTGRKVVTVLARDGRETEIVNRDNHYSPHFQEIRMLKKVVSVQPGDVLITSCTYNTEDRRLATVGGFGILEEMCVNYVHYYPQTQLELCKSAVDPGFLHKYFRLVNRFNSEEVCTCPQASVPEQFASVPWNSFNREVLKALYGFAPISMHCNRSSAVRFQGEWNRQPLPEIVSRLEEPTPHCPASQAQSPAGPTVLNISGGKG
Procedure, shortened: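 Competitive inhibition constant was measured against tyramine substrate without fumarate, using homogeneous bovine DBH (30-42 units/mg at pH 5.0). Conditions were pH 5.0, ionic strength 0.2, 50 mM sodium acetate, 1 mg/mL catalase, 10 μM Cu²⁺, 10 mM ascorbate and 37 °C. Kis was obtained by kinetic fitting and is reported as mean ± SEM.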

[2] = molecular target: T2, Dopamine beta-hydroxylase (Bos taurus, UniProt P15101); assay: KI value was determined from plots of 1/kinact(observed) vs 1/[inhibitor]; e denotes 'Minimal time dependent inactivation'
T2 sequence (P15101 whole entry): T1 sequence (whole entry)
Procedure, shortened: (§1)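 Homogeneous bovine DBH (specific activity 30-42 units/mg at pH 5.0) was used in 50 mM sodium acetate at pH 5.0 and ionic strength 0.2, with 1 mg/mL catalase, 10 μM Cu²⁺ and 10 mM ascorbic acid at 37 °C. O₂ was held at 0.24 mM, so kinact values are apparent. kinact(observed) came from log % activity remaining vs time. KI and kinact came from 1/kinact(obs) vs 1/[inhibitor] plots using at least four inhibitor concentrations. Values are mean ± SEM.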

[3] = molecular target: T1, Dopamine beta-hydroxylase (Bos taurus); assay: Kinact value is determined from a plot of log(percent enzyme activity remaining) vs times; e denotes 'Minimal time dependent inactivation'; procedure, shortened: as §1
[4] = molecular target: T1, Dopamine beta-hydroxylase (Bos taurus); assay: Kinact value is determined from a plot of log(percent enzyme activity remaining) vs times; procedure, shortened: as §1
[5] = molecular target: T2, Dopamine beta-hydroxylase; assay: KI value was determined from plots of 1/kinact(observed) vs 1/[inhibitor]; procedure, shortened: as §1
[6] = molecular target: T1, Dopamine beta-hydroxylase (Bos taurus); assay: Kinact value is determined from a plot of log(percent enzyme activity remaining) vs times; Apparent values at pH 5.0, 0.24 mM O2
[7] = molecular target: T2, Dopamine beta-hydroxylase; assay: KI value was determined from plots of 1/kinact(observed) vs 1/[inhibitor]; Apparent values at pH 5.0, 0.24 mM O2

Row | Structure (SMILES) | Kis [1] [µM] | Ki [2] | K inact [3] | other results
1 | C=CC(CN)c1cccc(O)c1 (centres undefined) | 1270 | Inactive | inactive | 
2 | C#CC(CN)c1ccc(O)cc1 (stereo in doubt; (+\-)3) [listing 1 of 2 here] | 13.6 |  |  | K inact [4]: 0.023 min⁻¹
3 | C#CC(CN)c1ccccc1 (centres undefined) | 160 | Inactive | inactive | 
4 | C#CC(CN)c1ccc(O)cc1 (single isomer, unassigned; (-)) [listing 1 of 2 here] | 33.9 |  |  | K inact [4]: 0.184 min⁻¹
5 | Oc1ccc(CC2CC2)cc1 |  |  |  | K inact [4]: 1.8 min⁻¹; Ki [5]: 12000 µM
6 | C=C(CN)c1ccc(O)cc1 |  |  |  | K inact [6]: 0.81 min⁻¹; Ki [7]: 520 µM
7 | C#CC(CN)c1cccc(O)c1 (centres undefined) | 190 | Inactive | inactive | 
8 | C=C(CN)c1cccs1 |  |  |  | K inact [4]: 0.124 min⁻¹
9 | C#CC(CN)c1ccc(O)cc1 (single isomer, unassigned; (-)) [listing 2 of 2 here] |  |  |  | Ki [5]: 57 µM
10 | C#CC(CN)c1ccc(O)cc1 (stereo in doubt; (+\-)3) [listing 2 of 2 here] |  |  |  | Ki [5]: 15.7 µM

Second part, led by results:

Row | Kis [1] [µM] | Ki [2] | K inact [3] | Structure (SMILES) | other results
11 | 670 | Inactive | inactive | C=CC(CN)c1ccccc1 (centres undefined) | 
12 |  | Inactive |  | C#CC(CN)c1ccc(O)cc1 (stereo in doubt; (+)3) [listing 1 of 2 here] | 
13 | 82 | Inactive | inactive | C=CC(CN)c1ccc(O)cc1 (centres undefined) | 
14 | 7.9 |  | inactive | C#CC(CN)c1ccc(O)cc1 (stereo in doubt; (+)3) [listing 2 of 2 here] | 
